The values below come from ChEMBL document CHEMBL3758111, “DFT Calculations and ROESY NMR Data for the Diastereochemical Characterization of Cytotoxic Tetraterpenoids from the Oleoresin of Abies balsamea” (J Nat Prod, 2015).

Experiment [1] is described as follows: Cytotoxicity against human WS1 cells assessed as growth inhibition after 48 hrs by resazurin assay. It counts as cell-based. The settings on record: WS1, 48 h. Summed up: (§1)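 Human lung carcinoma A549, colon adenocarcinoma DLD-1 and normal skin fibroblast WS1 cells were tested by resazurin reduction, following an earlier-published protocol. Values are IC50, the concentration inhibiting 50% of cell growth. Etoposide served as the positive control.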

The nature of experiment [2]: Cytotoxicity against human DLD1 cells assessed as growth inhibition after 48 hrs by resazurin assay. It counts as functional, cell-based. The settings on record: DLD-1, 48 h. An outline of the steps:
as §1

Another experiment has as its system A549. The experiment in a line: Cytotoxicity against human A549 cells assessed as growth inhibition after 48 hrs by resazurin assay. It counts as functional, cell-based. To be noted: A549, 48 h. Summed up:
as §1

pIC50: −log10 of the molar value.

Turning to `C=C(C)[C@@H]1C=CC2=C3CC[C@@](C)([C@H](C)CC(=O)[C@H]4CC=C(CCC=C(C)C)C[C@]4(C)C(=O)O)[C@]3(C)CC[C@H]2[C@@]1(C)CCC(=O)O`, the pIC50 (in experiment [1]; in experiment [2]; with A549) was < 5.00 in each case.

Take `C=C(C)[C@@H]1CC=C2[C@@H](CC[C@]3(C)[C@@H]([C@H](C)CC(=O)[C@@H]4CC=C(CCC=C(C)C)C[C@@]4(C)C(=O)O)CC[C@@]23C)[C@@]1(C)CCC(=O)O`: the pIC50 (in experiment [1]; in experiment [2]; with A549) was < 5.00 each time.

Regarding `C=C(C)[C@@H]1C=CC2=C3CC[C@@](C)([C@H](C)CC(=O)[C@@H]4CC=C(CCC=C(C)C)C[C@@]4(C)C(=O)O)[C@]3(C)CC[C@H]2[C@@]1(C)CCC(=O)OC`, the pIC50 in experiment [1] was < 5.00; in experiment [2] it was < 5.00; in the experiment with A549 it was 5.17.

As for `C=C(C)[C@@H]1CC=C2[C@@H](CC[C@]23C(=C)CC[C@@]3(C)[C@H](C)CC(=O)[C@@H]2CC(CCC=C(C)C)=CC[C@@]2(C)C(=O)O)[C@@]1(C)CCC(=O)O`, the pIC50 (in experiment [1]; in experiment [2]; in the experiment with A549) was < 5.00 in each case.

For `C=C(C)[C@@H]1CC=C2[C@@H](CC[C@]23C(=C)CC[C@@]3(C)[C@H](C)CC(=O)[C@H]2CC(CCC=C(C)C)=CC[C@]2(C)C(=O)O)[C@@]1(C)CCC(=O)O`, the pIC50 (in experiment [1]; in experiment [2]; with A549) was < 5.00 throughout.

`C=C(C)[C@@H]1C=CC2=C3CC[C@@](C)([C@H](C)CC(=O)[C@@H]4CC=C(CCC=C(C)C)C[C@@]4(C)C(=O)O)[C@]3(C)CC[C@H]2[C@@]1(C)CCC(=O)O`: the negative logarithm of the IC50 (pIC50) is < 5.00 in experiment [1], < 5.00 in experiment [2] and 5.00 with A549.

In the case of `COc1cc([C@@H]2c3cc4c(cc3[C@@H](O[C@@H]3O[C@@H]5CO[C@@H](C)O[C@H]5[C@H](O)[C@H]3O)[C@H]3COC(=O)[C@H]23)OCO4)cc(OC)c1O` [ETOPOSIDE], the pIC50 in experiment [1] is < 5.00; in experiment [2], 5.70; with A549, 5.77.

As to `C=C(C)[C@@H]1C=CC2=C3CC[C@@](C)([C@H](C)CC(=O)[C@H]4CC(CCC=C(C)C)=CC[C@]4(C)C(=O)O)[C@]3(C)CC[C@H]2[C@@]1(C)CCC(=O)O`, the figures for the pIC50 (in experiment [1]; in experiment [2]; in the experiment on A549) were < 5.00, < 5.00 and 5.05, respectively.

Turning to `C=C(C)[C@@H]1C=CC2=C3CC[C@@](C)([C@H](C)CC(=O)[C@@H]4CC(CCC=C(C)C)=CC[C@@]4(C)C(=O)O)[C@]3(C)CC[C@H]2[C@@]1(C)CCC(=O)O`, the pIC50 (in experiment [1]; in experiment [2]; in the experiment with A549) was < 5.00 in each case.

Take `C=C(C)[C@@H]1CC=C2[C@@H](CC[C@]23C(=C)CC[C@@]3(C)[C@H](C)CC(=O)[C@H]2CC(CCC=C(C)C)=CC[C@]2(C)C(=O)O)[C@@]1(C)CCC(=O)OC`: the pIC50 in experiment [1] was < 5.00; in experiment [2], < 5.00; in the experiment on A549 it was 5.14.
